ChEMBL document CHEMBL5385966, “Synthesis and biological evaluation of new naphthalimide-thiourea derivatives as potent antimicrobial agents active against multidrug-resistant Staphylococcus aureus and Mycobacterium tuberculosis” (RSC Med Chem, 2024)
Values after ≈ are worked out from the molar mass of the structure shown. Active and inactive are the calls of the source. No cut-off for these calls is given here.

Legend:
Staphylococcus aureus [1] = test: Antibacterial activity against methicillin/ceftriaxone/meropenem-resistant Staphylococcus aureus NRS10193 clinical isolate assessed as bacterial growth inhibition incubated for 16 to 18 hrs by CLSI based antibiotic susceptibility testing method; format: functional; conditions: time 16-18 hrs
How it was run: (§1)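 Broth microdilution in cation-adjusted Mueller-Hinton broth. Compounds were tested at […], with levofloxacin as reference and medium-only controls. Plates were incubated at 37 °C for 16-18 h. MIC was the lowest concentration with no visible growth; three independent determinations, each in duplicate.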

Staphylococcus aureus [2] = test: Antibacterial activity against methicillin/ceftriaxone/meropenem-resistant Staphylococcus aureus NRS10192 clinical isolate assessed as bacterial growth inhibition incubated for 16 to 18 hrs by CLSI based antibiotic susceptibility testing method; format: functional; conditions: time 16-18 hrs; how it was run: as §1
Staphylococcus aureus [3] = test: Antibacterial activity against methicillin/ceftriaxone/meropenem-resistant Staphylococcus aureus NRS10129 clinical isolate assessed as bacterial growth inhibition incubated for 16 to 18 hrs by CLSI based antibiotic susceptibility testing method; format: functional; conditions: time 16-18 hrs; how it was run: as §1
Staphylococcus aureus [4] = test: Antibacterial activity against methicillin/ceftriaxone/meropenem/vancomycin/teicoplanin-resistant Staphylococcus aureus VRS4 clinical isolate assessed as bacterial growth inhibition incubated for 16 to 18 hrs by CLSI based antibiotic susceptibility testing method; format: functional; conditions: time 16-18 hrs; how it was run: as §1
[5] = system: Mycolicibacterium fortuitum; test: Antimycobacterial activity against Mycobacterium fortuitum ATCC 6841 assessed as bacterial growth inhibition incubated for 72 hrs by resazurin dye based broth microdilution method; format: functional, organism-based
How it was run: (§2)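 Broth microdilution in Middlebrook 7H9 with 10% ADC-Tween-80 (0.2% glycerol, 0.05% Tween-80), inoculum ~10⁶ cfu/mL. Compounds came from 10 mg/mL DMSO stocks and were tested as two-fold serial dilutions at 37 °C, 7 days for M. tuberculosis H37Rv and 72 h for NTM. Growth was read visually with PrestoBlue resazurin dye; MIC was the lowest concentration preventing growth. Triplicate determinations, each in duplicate.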

[6] = system: Mycobacterium tuberculosis; test: Antimycobacterial activity against Mycobacterium tuberculosis H37Rv ATCC 27294 assessed as bacterial growth inhibition incubated for 7 days by resazurin dye based broth microdilution method; format: functional; conditions: H37Rv ATCC 27294, 168 h, time 7 day; how it was run: as §2
Staphylococcus aureus [7] = test: Antibacterial activity against methicillin/ceftriaxone-resistant Staphylococcus aureus NRS10194 clinical isolate assessed as bacterial growth inhibition incubated for 16 to 18 hrs by CLSI based antibiotic susceptibility testing method; format: functional; conditions: time 16-18 hrs; how it was run: as §1
Staphylococcus aureus [8] = test: Antibacterial activity against methicillin/ceftriaxone/meropenem/gentamycin/linezolid-resistant Staphylococcus aureus NRS10100 clinical isolate assessed as bacterial growth inhibition incubated for 16 to 18 hrs by CLSI based antibiotic susceptibility testing method; format: functional; conditions: time 16-18 hrs; how it was run: as §1
Staphylococcus aureus [9] = test: Antibacterial activity against methicillin/ceftriaxone/meropenem-resistant Staphylococcus aureus NRS10186 clinical isolate assessed as bacterial growth inhibition incubated for 16 to 18 hrs by CLSI based antibiotic susceptibility testing method; format: functional; conditions: time 16-18 hrs; how it was run: as §1
Staphylococcus aureus [10] = test: Antibacterial activity against methicillin/ceftriaxone/meropenem-resistant Staphylococcus aureus NRS10191 clinical isolate assessed as bacterial growth inhibition incubated for 16 to 18 hrs by CLSI based antibiotic susceptibility testing method; format: functional; conditions: time 16-18 hrs; how it was run: as §1
Staphylococcus aureus [11] = test: Antibacterial activity against methicillin-sensitive Staphylococcus aureus ATCC 29213 clinical isolate assessed as bacterial growth inhibition incubated for 16 to 18 hrs by CLSI based antibiotic susceptibility testing method; format: functional; conditions: time 16-18 hrs; how it was run: as §1
Pseudomonas aeruginosa = test: Antibacterial activity against Pseudomonas aeruginosa ATCC 27853 assessed as bacterial growth inhibition incubated for 16 to 18 hrs by CLSI based antibiotic susceptibility testing method; format: functional, organism-based; conditions: time 16-18 hrs; how it was run: as §1
[12] = system: Mycobacteroides abscessus; test: Antimycobacterial activity against Mycobacterium abscessus ATCC 19977 assessed as bacterial growth inhibition incubated for 72 hrs by resazurin dye based broth microdilution method; format: functional, organism-based; how it was run: as §2
Escherichia coli = test: Antibacterial activity against Escherichia coli ATCC 25922 assessed as bacterial growth inhibition incubated for 16 to 18 hrs by CLSI based antibiotic susceptibility testing method; format: functional, organism-based; conditions: time 16-18 hrs; how it was run: as §1
Staphylococcus aureus [13] = test: Antibacterial activity against methicillin/ceftriaxone/meropenem-resistant Staphylococcus aureus NRS10198 clinical isolate assessed as bacterial growth inhibition incubated for 16 to 18 hrs by CLSI based antibiotic susceptibility testing method; format: functional; conditions: time 16-18 hrs; how it was run: as §1
Klebsiella pneumoniae = test: Antibacterial activity against Klebsiella pneumoniae BAA 1705 assessed as bacterial growth inhibition incubated for 16 to 18 hrs by CLSI based antibiotic susceptibility testing method; format: functional, organism-based; conditions: time 16-18 hrs; how it was run: as §1
Staphylococcus aureus [14] = test: Antibacterial activity against methicillin/ceftriaxone/meropenem/gentamycin/vancomycin/teicoplanin-resistant Staphylococcus aureus VRS1 clinical isolate assessed as bacterial growth inhibition incubated for 16 to 18 hrs by CLSI based antibiotic susceptibility testing method; format: functional; conditions: time 16-18 hrs; how it was run: as §1
Staphylococcus aureus [15] = test: Antibacterial activity against methicillin/ceftriaxone/meropenem/gentamycin/linezolid-resistant Staphylococcus aureus NRS10119 clinical isolate assessed as bacterial growth inhibition incubated for 16 to 18 hrs by CLSI based antibiotic susceptibility testing method; format: functional; conditions: time 16-18 hrs; how it was run: as §1
Mycobacteroides chelonae = test: Antimycobacterial activity against Mycobacteroides chelonae ATCC 35752 assessed as bacterial growth inhibition incubated for 72 hrs by resazurin dye based broth microdilution method; format: functional, organism-based; how it was run: as §2
Staphylococcus aureus [16] = test: Antibacterial activity against Staphylococcus aureus ATCC 29213 assessed as bacterial growth inhibition incubated for 16 to 18 hrs by CLSI based antibiotic susceptibility testing method; format: functional; conditions: time 16-18 hrs; how it was run: as §1
Acinetobacter baumannii = test: Antibacterial activity against Acinetobacter baumannii BAA 1605 assessed as bacterial growth inhibition incubated for 16 to 18 hrs by CLSI based antibiotic susceptibility testing method; format: functional, organism-based; conditions: time 16-18 hrs; how it was run: as §1
[17] = Selectivity index, ratio of CC50 for African green monkey Vero cells to MIC for Staphylococcus aureus ATCC 29213; format: toxicity, cell-based; conditions: read-out: Selectivity Index
[18] = Cytotoxicity against African green monkey Vero cells by MTT assay; format: toxicity, cell-based; conditions: chlorocebus sabaeus
How it was run: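 Vero cells were seeded at ~10³ per well at 37 °C, 5% CO2. After 24 h, compounds were added at 5-100 mg/L for 72 h. […] was added for 4 h, formazan was dissolved in DMSO and read at 540 nm. CC50 was taken as the lowest concentration reducing viability by 50%; doxorubicin was the positive control; triplicate.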

Staphylococcus aureus [19] = test: Antibacterial activity against methicillin/ceftriaxone/meropenem/vancomycin/teicoplanin-resistant Staphylococcus aureus VRS12 clinical isolate assessed as bacterial growth inhibition incubated for 16 to 18 hrs by CLSI based antibiotic susceptibility testing method; format: functional; conditions: time 16-18 hrs; how it was run: as §1

SMILES	MIC (Staphylococcus aureus [1]) [µg/mL]	MIC (Staphylococcus aureus [2]) [µg/mL]	MIC (Staphylococcus aureus [3]) [µg/mL]	MIC (Staphylococcus aureus [4]) [µg/mL]	growth inhibition (GI) [5]	MIC [6] [µg/mL]	MIC (Staphylococcus aureus [7]) [µg/mL]	MIC (Staphylococcus aureus [8]) [µg/mL]	MIC (Staphylococcus aureus [9]) [µg/mL]	MIC (Staphylococcus aureus [10]) [µg/mL]	MIC (Staphylococcus aureus [11]) [µg/mL]	growth inhibition (GI) (Pseudomonas aeruginosa)	growth inhibition (GI) [12]	growth inhibition (GI) (Escherichia coli)	MIC (Staphylococcus aureus [13]) [µg/mL]	growth inhibition (GI) (Klebsiella pneumoniae)	MIC (Staphylococcus aureus [14]) [µg/mL]	MIC (Staphylococcus aureus [15]) [µg/mL]	growth inhibition (GI) (Mycobacteroides chelonae)	MIC (Staphylococcus aureus [16]) [µg/mL]	other results
O=C(CN1C(=O)c2cccc3cccc(c23)C1=O)N1CCC(NC(=S)Nc2ccccc2)CC1	0.25 (≈ 0.529 µM)	0.25 (≈ 0.529 µM)	1 (≈ 2.12 µM)	0.25 (≈ 0.529 µM)	inactive	> 64	1 (≈ 2.12 µM)	1 (≈ 2.12 µM)	0.25 (≈ 0.529 µM)	0.25 (≈ 0.529 µM)	1 (≈ 2.12 µM)	inactive	inactive	inactive	0.25 (≈ 0.529 µM)	inactive	0.5 (≈ 1.06 µM)	0.25 (≈ 0.529 µM)	inactive	0.5 (≈ 1.06 µM)	growth inhibition (GI) (Acinetobacter baumannii): inactive; selectivity ratio [17]: > 200; CC50 [18]: > 100 µg/mL; MIC (Staphylococcus aureus [19]): 0.5 µg/mL (≈ 1.06 µM)
O=C(CN1C(=O)c2cccc3cccc(c23)C1=O)N1CCC(NC(=S)NC2CCCCC2)CC1	0.125 (≈ 0.261 µM)	0.125 (≈ 0.261 µM)	0.125 (≈ 0.261 µM)	0.125 (≈ 0.261 µM)	inactive	> 64	0.125 (≈ 0.261 µM)	0.125 (≈ 0.261 µM)	0.125 (≈ 0.261 µM)	0.125 (≈ 0.261 µM)	0.125 (≈ 0.261 µM)	inactive	inactive	inactive	0.125 (≈ 0.261 µM)	inactive	0.125 (≈ 0.261 µM)	0.125 (≈ 0.261 µM)	inactive	0.125 (≈ 0.261 µM)	growth inhibition (GI) (Acinetobacter baumannii): inactive; selectivity ratio [17]: > 800; CC50 [18]: > 100 µg/mL; MIC (Staphylococcus aureus [19]): 0.125 µg/mL (≈ 0.261 µM)
O=C(CCN1C(=O)c2cccc3cccc(c23)C1=O)N1CCN(C(=S)NC2CCCCC2)CC1	4 (≈ 8.36 µM)	1 (≈ 2.09 µM)	2 (≈ 4.18 µM)	1 (≈ 2.09 µM)	inactive	> 64	2 (≈ 4.18 µM)	4 (≈ 8.36 µM)	1 (≈ 2.09 µM)	2 (≈ 4.18 µM)	2 (≈ 4.18 µM)	inactive	inactive	inactive	1 (≈ 2.09 µM)	inactive	2 (≈ 4.18 µM)	2 (≈ 4.18 µM)	inactive	1 (≈ 2.09 µM)	growth inhibition (GI) (Acinetobacter baumannii): inactive; selectivity ratio [17]: > 50; CC50 [18]: > 50 µg/mL; MIC (Staphylococcus aureus [19]): 2 µg/mL (≈ 4.18 µM)
O=C(CN1C(=O)c2cccc3cccc(c23)C1=O)N1CCN(C(=S)NC2CCCCC2)CC1	0.25 (≈ 0.538 µM)	0.125 (≈ 0.269 µM)	0.25 (≈ 0.538 µM)	0.25 (≈ 0.538 µM)	inactive	> 64	0.125 (≈ 0.269 µM)	0.5 (≈ 1.08 µM)	0.125 (≈ 0.269 µM)	0.25 (≈ 0.538 µM)	0.125 (≈ 0.269 µM)	inactive	inactive	inactive	0.25 (≈ 0.538 µM)	inactive	0.25 (≈ 0.538 µM)	0.25 (≈ 0.538 µM)	inactive	0.25 (≈ 0.538 µM)	growth inhibition (GI) (Acinetobacter baumannii): inactive; selectivity ratio [17]: > 400; CC50 [18]: > 100 µg/mL; MIC (Staphylococcus aureus [19]): 0.25 µg/mL (≈ 0.538 µM)
O=C1c2cccc3cccc(c23)C(=O)N1CCN1CCN(C(=S)Nc2ccccc2)CC1	2 (≈ 4.5 µM)	2 (≈ 4.5 µM)	4 (≈ 9 µM)	2 (≈ 4.5 µM)	inactive	> 64	4 (≈ 9 µM)	4 (≈ 9 µM)	4 (≈ 9 µM)	2 (≈ 4.5 µM)	4 (≈ 9 µM)	inactive	inactive	inactive	2 (≈ 4.5 µM)	inactive	4 (≈ 9 µM)	4 (≈ 9 µM)	inactive	2 (≈ 4.5 µM)	growth inhibition (GI) (Acinetobacter baumannii): inactive; selectivity ratio [17]: > 50; CC50 [18]: > 100 µg/mL; MIC (Staphylococcus aureus [19]): 4 µg/mL (≈ 9 µM)
